This is an account of results in PMC5726935 (Nature chemical biology, 2017).

In series [1] the test system is TLR8. In words: R848-induced TNF-α production in human PBMC. The settings on record: 1 μg/mL R848, dose-dependent. Format: cell-based.
Series [2] concerns the target T1, TLR7 (Homo sapiens, UniProt Q9NYK1).
T1 sequence (Q9NYK1 27-1049): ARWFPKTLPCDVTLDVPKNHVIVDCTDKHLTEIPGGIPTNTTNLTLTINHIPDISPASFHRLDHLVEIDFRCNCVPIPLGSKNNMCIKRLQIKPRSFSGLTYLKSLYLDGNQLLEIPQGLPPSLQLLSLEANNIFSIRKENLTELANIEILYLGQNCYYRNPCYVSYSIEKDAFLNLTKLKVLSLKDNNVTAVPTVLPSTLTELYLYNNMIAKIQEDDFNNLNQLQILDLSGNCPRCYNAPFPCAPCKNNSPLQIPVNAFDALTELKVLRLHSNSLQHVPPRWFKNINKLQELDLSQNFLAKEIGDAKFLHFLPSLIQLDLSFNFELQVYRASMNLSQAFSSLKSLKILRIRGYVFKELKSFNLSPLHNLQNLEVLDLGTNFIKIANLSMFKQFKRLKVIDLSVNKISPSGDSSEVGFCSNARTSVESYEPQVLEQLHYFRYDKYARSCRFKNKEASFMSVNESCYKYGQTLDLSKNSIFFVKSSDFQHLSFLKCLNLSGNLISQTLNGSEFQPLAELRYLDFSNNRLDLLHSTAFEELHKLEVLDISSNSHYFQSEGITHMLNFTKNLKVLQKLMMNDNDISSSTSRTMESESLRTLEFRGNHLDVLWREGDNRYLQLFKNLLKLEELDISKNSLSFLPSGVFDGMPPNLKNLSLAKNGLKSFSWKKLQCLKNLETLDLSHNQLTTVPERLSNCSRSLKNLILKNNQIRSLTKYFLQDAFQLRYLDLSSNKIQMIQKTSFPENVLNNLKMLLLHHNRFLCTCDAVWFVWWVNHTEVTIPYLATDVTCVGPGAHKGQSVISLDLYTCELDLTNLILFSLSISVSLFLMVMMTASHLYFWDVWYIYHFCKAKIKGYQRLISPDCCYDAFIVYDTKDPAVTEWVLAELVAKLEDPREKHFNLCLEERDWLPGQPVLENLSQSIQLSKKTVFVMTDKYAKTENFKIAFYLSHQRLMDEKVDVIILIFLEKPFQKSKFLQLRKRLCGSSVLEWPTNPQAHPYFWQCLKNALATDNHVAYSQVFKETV
As to the kind of experiment: SEAP assay in HEK-Blue TLR7 cells activated by R848. Format: cell-based. The settings on record: concentrations up to 75 μM.

The subject of series [3] is TLR8. In words: RT-PCR of IL-8 and TNF-α mRNA in R848 treated HEK-Blue TLR8 cells. Format: cell-based, human.
The test system of series [4] is HEK-Blue TLR8 cells. As to the kind of experiment: WST-1 cell proliferation. Format: cell-based, human. Conditions: HEK-Blue TLR8 cell line. (Tetrazolium dyes change colour on reduction, which living cells bring about.)
Series [5] concerns TLR8. As to the kind of experiment: ELISA of R848-induced TNF-α production in differentiated THP-1 cells. Format: cell-based, human. The essentials: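 PMA-differentiated THP-1 (100 ng/mL PMA) seeded at 2 × 10^6 cells/well in supplemented RPMI and left 24 h at 37 °C, 5% CO2 to adhere. Medium then switched to unsupplemented RPMI. […] After 24 h, TNF-α in the culture supernatant was quantified by sandwich ELISA kit.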
Background: ELISA stands for enzyme-linked immunosorbent assay.

Series [6] deals with PBMC from RA patients. In words: TNF-α production in PBMC from RA patients. Format: cell-based, human. The essentials: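 PBMC came from four RA patients (2010 ACR criteria) and one AOSD patient, isolated by density-gradient centrifugation. Cells were cultured at 3 × 10^6 cells/mL in RPMI 1640, with test compounds at 0, 10, 40, 80 μM or 0, 2.5, 10, 20, 40 μM. TNF-α was measured in cleared supernatants after 24 h.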

Series [7] deals with synovial cells isolated from osteoarthritis (OA) patients. As to the kind of experiment: Cytotoxicity on synovial cells from OA patients. Format: cell-based, human. Conditions: up to 100 μM.
For series [8], the system named is synovial cells from OA patients. As to the kind of experiment: Spontaneous cytokine release from synovial cells of OA patients. Format: cell-based, human. Conditions: synovial membrane cultures, 24 h. The essentials:
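OA synovial cells were isolated from synovial membrane taken at joint replacement and cultured at 1 × 10^6 cells/mL in RPMI 1640. After 24 h, test compound was added at 0, 10, 20, 40 or 80 μM, with chloroquine as positive control. After a further 24 h, TNF-α was measured in cleared supernatant, and IL-1β in cell lysate (EDTA, protease inhibitor) after PBS washes.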

Series [9] concerns TLR1/2/6, TLR3, TLR4, TLR5, TLR7, and TLR9 HEK-Blue. In words: TLR selectivity assay in HEK-Blue TLR-overexpressing cells. Format: cell-based, human. The settings on record: 1 μM compound, TLR-specific agonists.

Structures are written as SMILES.

`Cc1cccc(-c2ccnc3c(C(N)=O)cnn23)c1` [CU-CPT8m, 7-m-Tolylpyrazolo[1,5-a]pyrimidine-3-carboxamide]: the “R848-induced TNF-α secretion” value in series [1] is “reversed”. In addition, the “TLR7 signaling (TLR7-mediated NF-κB activation)” value in series [2] is “not affected”. Also, in series [3] (1 μM compound), the “elevation of IL-8 mRNA level induced by R848” value is listed as “completely abolished” and the “elevation of TNF-α mRNA level induced by R848” value is given as “completely abolished”. Moreover, in series [4], the cytotoxicity entry is reported as “negligible cytotoxicity”. Moreover, the concentration for half-maximal inhibition (IC50) in series [5] (Homo sapiens, THP-1, 24 h, read-out: IC50, R848-induced TNF-α production) worked out at 90 ± 10 nM. For the same compound, the TNF-α level result in series [6] (PBMCs from RA patients (and one AOSD patient), dose-dependent) is “significantly suppressed”. The cytotoxicity entry in series [7] is “little cytotoxicity”. Further, in series [8], the “spontaneous release of IL-1β” value is reported as “significant inhibitory effects” and the “spontaneous release of TNF-α” value is “significant inhibitory effects”. In series [9], the “inhibition of TLRs other than TLR8” value is reported as “did not show significant inhibition of any TLR other than TLR8”.
Take `O=C(O)c1cnn2c(-c3cccc(C(F)(F)F)c3)ccnc12` [compound 6, 7-(3-(Trifluoromethyl)phenyl)pyrazolo[1,5-a]pyrimidine-3-carboxylic acid]: the “R848-induced TNF-α secretion” value in [1] is on record as “not by 6”. Also, in [3] (10 μM compound), the “inhibition of R848-induced IL-8 mRNA level” value is “negligible inhibition” and the “inhibition of R848-induced TNF-α mRNA level” value is given as “negligible inhibition”. Moreover, in series [5] (THP-1, 10 μM compound), the “inhibition of R848-induced TNF-α production” value was “failed to show significant inhibition”. In addition, the “inhibition of TNF-α level” value in series [6] (PBMCs from RA patients, up to 80 μM) is on record as “did not show significant inhibition”.

For orientation: IC50 means the concentration that inhibits the measured activity by half.
